# Results taken from ChEMBL document CHEMBL3600329, “Synthesis, biological profiling and mechanistic studies of 4-aminoquinoline-based heterodimeric compounds with dual trypanocidal-antiplasmodial activity” (Bioorg Med Chem, 2015).
# What was measured:
# [1] = tested on: Trypanosoma brucei; assay: Trypanocidal activity against bloodstream form of Trypanosoma brucei 221 assessed as inhibition of parasite growth at pH 7.4 after 48 hrs by Spectramax plate reader analysis; format: functional, organism-based; details: Trypanosoma brucei, 221, 48 h
# Method in brief: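 Bloodstream-form T. brucei strain 221 grown at 37 °C in modified Iscove's medium; log-phase cells diluted to 0.25 × 10^5 mL⁻¹, exposed to a range of compound concentrations in triplicate at 37 °C. Resazurin added after 48 h, read after a further 16 h. IC50 and IC90 = concentrations inhibiting growth 50% and 90%; mean of triplicate experiments ± SEM.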
# [2] = tested on: Plasmodium falciparum; assay: Antiplasmodial activity against chloroquine-resistant Plasmodium falciparum K1 infected in human A+ erythrocytes assessed as inhibition of parasite growth after 48 hrs by LDH assay; format: functional, organism-based; details: K1, 48 h
# Method in brief: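 Ring-stage cultures in human A+ erythrocytes (RPMI 1640, A+ serum, D-glucose), 2.5% haematocrit, 1% parasitaemia; twofold serial dilutions in duplicate, DMSO ≤0.5% final. 48 h at 37 °C under 93% N2/3% O2/4% CO2. Growth read as lactate dehydrogenase activity (APAD, lactate, diaphorase, NBT; 550 nm); % inhibition vs controls; IC50 by linear regression; mean of triplicate experiments.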
# [3] = Selectivity index, ratio of IC50 for rat L6 cells to IC50 for chloroquine-resistant Plasmodium falciparum K1; format: toxicity, cell-based; details: read-out: Ratio IC50
# Method in brief: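 IC50 ratio, L6 over P. falciparum K1. L6 cells seeded at 1×10^4 mL⁻¹ with compound, 6 days at 37 °C, resazurin added, fluorescence after 8 h. Parasites in A+ erythrocytes (2.5% haematocrit, 1% parasitaemia) with twofold dilutions, 48 h at 37 °C in low-oxygen gas; growth read by LDH activity at 550 nm.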
# [4] = Selectivity index, ratio of IC50 for rat L6 cells to IC50 for bloodstream form of Trypanosoma brucei 221; format: toxicity, cell-based; details: read-out: Ratio IC50
# Method in brief: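 IC50 ratio, L6 over T. brucei. L6 cells seeded at 1×10^4 mL⁻¹ with compound, 6 days at 37 °C, then resazurin, 8 h more, fluorescence read. Log-phase bloodstream T. brucei 221 in modified Iscove's medium at 0.25 × 105 mL⁻¹, compound range in triplicate, 37 °C; resazurin at 48 h, read after 16 h more.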
# [5] = tested on: L6; assay: Cytotoxicity against rat L6 cells assessed as inhibition of cell growth after 6 days by Spectramax fluorescence plate reader analysis; format: cell-based; details: L6, 144 h
# Method in brief: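 L6 rat skeletal myoblasts seeded at 1×10^4 mL⁻¹ in growth medium containing a range of compound concentrations, incubated 6 days at 37 °C; resazurin added, fluorescence read after a further 8 h. IC50 = concentration inhibiting growth by 50%; mean of triplicate experiments ± SEM.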
# [6] = target: Acetylcholinesterase (Homo sapiens, UniProt P22303); assay: Inhibition of human recombinant AChE using acetylthiocholine iodide as substrate preincubated with enzyme for 20 mins prior to substrate addition by Ellman's method
# Sequence of Acetylcholinesterase (P22303 whole entry): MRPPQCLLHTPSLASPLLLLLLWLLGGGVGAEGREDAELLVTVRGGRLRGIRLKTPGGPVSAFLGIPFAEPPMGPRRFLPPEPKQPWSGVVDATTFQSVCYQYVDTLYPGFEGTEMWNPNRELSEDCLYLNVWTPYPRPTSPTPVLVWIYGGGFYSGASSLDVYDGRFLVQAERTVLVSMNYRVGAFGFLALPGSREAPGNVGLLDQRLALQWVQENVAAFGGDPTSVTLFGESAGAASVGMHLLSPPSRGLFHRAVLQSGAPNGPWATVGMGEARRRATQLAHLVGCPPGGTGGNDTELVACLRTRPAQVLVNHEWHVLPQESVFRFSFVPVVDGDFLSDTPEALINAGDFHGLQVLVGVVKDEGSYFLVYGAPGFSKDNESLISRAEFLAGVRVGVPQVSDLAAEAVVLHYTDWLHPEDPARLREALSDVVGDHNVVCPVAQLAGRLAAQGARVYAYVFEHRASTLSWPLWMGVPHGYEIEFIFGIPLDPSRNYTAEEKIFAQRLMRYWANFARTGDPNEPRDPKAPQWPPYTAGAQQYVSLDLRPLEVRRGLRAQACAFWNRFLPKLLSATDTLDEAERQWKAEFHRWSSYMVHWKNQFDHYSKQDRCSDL
# Method in brief: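 Ellman assay in 0.1 M phosphate buffer pH 8.0 with hAChE 0.02 u/mL and 333 µM DTNB. At least 10 inhibitor concentrations, in duplicate, preincubated 20 min at 37 °C. Then 450 µM acetylthiocholine iodide, 5 min at 37 °C; absorbance at 414 nm against an uninhibited sample. IC50 by non-linear regression; mean ± S.E.M. of at least 4 experiments.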
# [7] = Permeability by PAMPA-BBB assay; format: ADME; details: read-out: Peff
# Method in brief: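 Parallel artificial membrane permeation through porcine brain lipid extract, using PBS:EtOH 70:30; effective permeability Pe reported as mean ± SD of three independent experiments.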
SMILES,IC50 [1],IC90 [1],IC50 [2],selectivity ratio [3],selectivity ratio [4],IC50 [5],IC50 [6],Papp [7]
COc1cc2c(cc1OC)C(=O)C(CC1CCN(CCNc3c4c(nc5cc(Cl)ccc35)CCCC4)CC1)C2 (stereo not drawn),300 nM,680 nM,4860 nM,< 0.62,< 10,< 3000 nM,–,–
COc1cc2c(cc1OC)CC(CC1CCN(CCNc3c4c(nc5cc(Cl)ccc35)CCCC4)CC1)C2,970 nM,2390 nM,> 7720 nM,< 0.31,2.5,2420 nM,–,–
CC1=CC2Cc3nc4cc(Cl)ccc4c(NCCCCCCCCCCNc4c5c(nc6ccccc46)CCCC5)c3C(C1)C2 (stereo not drawn),140 nM,480 nM,–,–,12,1670 nM,–,–
CC1=CC2Cc3nc4ccccc4c(NCCCCCCCCCCNc4c5c(nc6cc(Cl)ccc46)CCCC5)c3C(C1)C2 (stereo not drawn),340 nM,430 nM,4360 nM,0.25,3.3,1110 nM,1.48 nM,17.2 ×10⁻⁶ cm/s
CC1=CC2Cc3nc4cc(Cl)ccc4c(NCCCN(C)CCCNc4c5c(nc6cc(Cl)ccc46)CCCC5)c3C(C1)C2 (stereo not drawn),280 nM,400 nM,520 nM,< 1.9,< 3.6,< 1000 nM,–,–
CC1=CC2Cc3nc4ccccc4c(NCCCCCCCCCCNc4c5c(nc6ccccc46)CCCC5)c3C(C1)C2 (stereo not drawn),240 nM,310 nM,3500 nM,< 0.29,< 4.2,< 1000 nM,6.46 nM,6.3 ×10⁻⁶ cm/s
CC1=CC2Cc3nc4cc(Cl)ccc4c(NCCCCCCNc4c5c(nc6cc(Cl)ccc46)CCCC5)c3C(C1)C2 (stereo not drawn),560 nM,790 nM,4400 nM,0.25,2,1100 nM,–,–
CC1=CC2Cc3nc4cc(Cl)ccc4c(NCCCCCCCCCCNc4c5c(nc6cc(Cl)ccc46)CCCC5)c3C(C1)C2 (stereo not drawn),170 nM,490 nM,2100 nM,1.3,15,2630 nM,–,–
CCC1=C[C@@H]2Cc3nc4cc(Cl)ccc4c(NCCN4CCC(CC5Cc6cc(OC)c(OC)cc6C5)CC4)c3[C@H](C1)C2,290 nM,720 nM,> 7050 nM,< 0.89,22,6290 nM,–,–
COc1cc2c(cc1OC)CC(CC1CCN(CCNc3c4c(nc5ccccc35)CCCC4)CC1)C2,380 nM,790 nM,2600 nM,< 1.2,< 7.9,< 3000 nM,–,–
CC1=CC2Cc3nc4cc(Cl)ccc4c(NCCCCCCCCCNc4c5c(nc6cc(Cl)ccc46)CCCC5)c3C(C1)C2 (stereo not drawn),240 nM,520 nM,> 6820 nM,< 5.9,167,40000 nM,–,–
CCC1=C[C@@H]2Cc3nc4cc(Cl)ccc4c(NCCCN4CCC(CC5Cc6cc(OC)c(OC)cc6C5)CC4)c3[C@H](C1)C2,260 nM,1330 nM,810 nM,2.7,8.3,2150 nM,–,–
COc1cc2c(cc1OC)C(=O)C(CC1CCN(CCNc3c4c(nc5ccccc35)CCCC4)CC1)C2 (stereo not drawn),410 nM,880 nM,> 8150 nM,< 0.37,< 7.3,< 3000 nM,–,–
CC1=C[C@@H]2Cc3nc4cc(Cl)ccc4c(NCCCCCCCNc4c5c(nc6ccccc46)CCCC5)c3[C@H](C1)C2,290 nM,490 nM,460 nM,< 2.2,< 3.4,< 1000 nM,–,–
CC1=CC2Cc3nc4cc(Cl)ccc4c(NCCCN(C)CCCNc4c5c(nc6ccccc46)CCCC5)c3C(C1)C2 (stereo not drawn),320 nM,450 nM,430 nM,< 2.3,< 3.1,< 1000 nM,–,–
CC1=CC2Cc3nc4cc(Cl)ccc4c(NCCCCCCCNc4c5c(nc6cc(Cl)ccc46)CCCC5)c3C(C1)C2 (stereo not drawn),270 nM,430 nM,> 6880 nM,< 0.44,< 11,< 3000 nM,–,–
CC1=C[C@H]2Cc3nc4cc(Cl)ccc4c(NCCCCCCCNc4c5c(nc6ccccc46)CCCC5)c3[C@@H](C1)C2,210 nM,420 nM,350 nM,2.1,3.5,730 nM,–,–
COc1cc2c(cc1OC)C(=O)C(CC1CCN(CCCNc3c4c(nc5ccccc35)CCCC4)CC1)C2 (stereo not drawn),280 nM,620 nM,–,–,< 3.6,< 1000 nM,–,–
CCC1=CC2Cc3nc4cc(Cl)ccc4c(NCCN4CCC(CC5Cc6cc(OC)c(OC)cc6C5)CC4)c3C(C1)C2 (stereo not drawn),290 nM,700 nM,> 7140 nM,< 0.5,12,3550 nM,–,–
CC1=CC2Cc3nc4cc(Cl)ccc4c(NCCCCCCNc4c5c(nc6ccccc46)CCCC5)c3C(C1)C2 (stereo not drawn),470 nM,660 nM,2990 nM,0.39,2.5,1170 nM,–,–
CC1=CC2Cc3nc4cc(Cl)ccc4c(NCCCCCCCCNc4c5c(nc6cc(Cl)ccc46)CCCC5)c3C(C1)C2 (stereo not drawn),170 nM,460 nM,> 7140 nM,< 0.14,5.7,970 nM,–,–
COc1cc2c(cc1OC)CC(CC1CCN(CCNc3c4c(nc5cc(Cl)ccc35)CC3C=C(C)CC4C3)CC1)C2 (stereo not drawn),490 nM,1180 nM,> 7010 nM,< 1,14,6760 nM,–,–
CC1=CC2Cc3nc4cc(Cl)ccc4c(NCCCCCCCNc4c5c(nc6ccccc46)CCCC5)c3C(C1)C2 (stereo not drawn),240 nM,430 nM,470 nM,< 2.1,< 4.2,< 1000 nM,–,–
